Rows were chosen to be rich in hits. Some 1.3% of all compounds tested hit in one or more screens of this group.
Keap1-Nrf2 PPI: Keap1-Nrf2 protein-protein interaction inhibitors, primary screen, biochemical, fluorescence polarization, single point | Kelch-like ECH-associated protein 1 (Homo sapiens), Q14145 | Keap1 Kelch-Nrf2 peptide fluorescence polarization, 1536-well | inhibition, % at 9.4 µM | 340,000 compounds, 0.15% hits; in the data active = inhibition above about 12%;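 note: human Keap1 Kelch domain with fluorescein labeled Nrf2 9mer peptide probe; higher means more block of Keap1 binding to Nrf2 peptide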
Target sequence (Q14145 whole entry, looked up, the tested form may be a part): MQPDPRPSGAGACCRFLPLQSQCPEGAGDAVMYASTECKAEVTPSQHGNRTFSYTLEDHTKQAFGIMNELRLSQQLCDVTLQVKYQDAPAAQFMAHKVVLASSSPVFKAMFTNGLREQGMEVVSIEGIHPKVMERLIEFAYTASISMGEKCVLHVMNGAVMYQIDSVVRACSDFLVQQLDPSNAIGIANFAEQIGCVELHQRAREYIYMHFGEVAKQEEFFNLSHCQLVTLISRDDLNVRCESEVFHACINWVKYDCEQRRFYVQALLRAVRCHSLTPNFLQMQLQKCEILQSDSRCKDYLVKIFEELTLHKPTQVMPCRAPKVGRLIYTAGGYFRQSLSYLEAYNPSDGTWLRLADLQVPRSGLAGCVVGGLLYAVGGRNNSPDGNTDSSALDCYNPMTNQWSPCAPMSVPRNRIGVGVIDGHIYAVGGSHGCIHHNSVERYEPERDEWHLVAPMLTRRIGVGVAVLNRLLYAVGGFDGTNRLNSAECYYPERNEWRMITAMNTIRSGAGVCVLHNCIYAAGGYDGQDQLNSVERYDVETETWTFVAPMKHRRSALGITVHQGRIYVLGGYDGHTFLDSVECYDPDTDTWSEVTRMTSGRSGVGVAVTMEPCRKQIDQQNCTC
CAL PDZ FP-1: untagged CAL PDZ binding inhibitors, primary screen, biochemical, fluorescence polarization, HTS; AID 602252, 2012; purified CAL PDZ, TMR-peptide fluorescence polarization, 1 h; inhibition, % at 24.9 µM; 300,000 compounds, 0.92% hits;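 active = mean inhibition of at least 30% with at least half of replicates also reaching 30%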
cardiac RTF act: cardiac RTF calcium sensitivity activators, primary screen, biochemical, IANBD-TnC fluorescence, EC20 calcium; 340,000 compounds, 0.24% hits; AID 493008, 2010; Troponin I, cardiac muscle (Homo sapiens) + Troponin T, cardiac muscle (Homo sapiens) + …; IANBD-labeled TnC RTF fluorescence at EC20 calcium; 0% EC20 calcium, 100% full calcium; activation, % at 7.2 µM;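 active = activation above the mean over all tested compounds plus 3 SD, cut at about 30% in these data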;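 note: rise in fluorescence read as greater calcium sensitivity of cardiac thin filaments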
CAL PDZ FP-2: CAL PDZ peptide-binding inhibitors, primary screen, biochemical, fluorescence polarization, Cer-tagged CAL PDZ, HTS | purified CAL PDZ, TMR-peptide fluorescence polarization, 1 h | inhibition, % at 20 µM | 330,000 compounds, 0.02% hits;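 active = highest replicate inhibition of at least 40%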
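Test system: purified CerCALP PDZ construct; Compound dosing: one concentration, 20 µM compound; Also added: TMR-labelled reporter peptide T*-PRC34 bound in PDZ groove; Read-out: inhibition from polarization loss; Controls: unlabelled peptide and DMSO controls; Signal: FP readout, S and P plane fluorescence; Incubation: 1 h at RT.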
C-LANA FP: inhibitors of KSHV C-LANA binding to DNA, primary screen, biochemical, fluorescence polarization, FAM-LBS DNA, MBP-C-LANA, single point. Kaposi's sarcoma herpesvirus LANA C-terminal domain (residues 932-1162) DNA binding. inhibition, % at 9 µM. 340,000 compounds, 0.078% hits;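 active = highest replicate inhibition at or above 60% at 9 µM, even if other replicates fall short; inactive = all replicates below 60% inhibition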
Cardiac RTF inh: cardiac RTF calcium sensitivity inhibitors, primary screen, biochemical, IANBD-TnC fluorescence, EC70 calcium | IANBD-labeled cardiac RTF, Ca2+ fluorescence | inhibition, % at 7.15 µM | 340,000 compounds, 0.12% hits;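 active = inhibition above the mean inhibition of all tested compounds plus 3 SD, cut at about 17% in these data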;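 note: assay run at fixed EC70 calcium of 1.6 mM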
Hits are given with their value; n = inactive; x = no result shown; + = active, no number.

SMILES | Keap1-Nrf2 PPI | CAL PDZ FP-1 | cardiac RTF act | CAL PDZ FP-2 | C-LANA FP | Cardiac RTF inh
COc1ccccc1NS(=O)(=O)c1ccc(C)c(C(=O)NC2=NCCS2)c1 | n | n | n | n | n | n
O=C(CSc1ncn[nH]1)NNC(=O)c1ccccc1 | n | n | n | n | n | n
CC(=O)Oc1ccc2c(c1)Oc1cc(OC(C)=O)ccc1C21OC(=O)c2ccccc21 | 15 | n | + | n | 168 | n
CC(=O)NC12CC3CC(C1)CC(C(=O)N1CCN(S(=O)(=O)c4cccc(C(F)(F)F)c4)CC1)(C3)C2 | n | x | n | n | n | n
Cc1csc(SCC(=O)NC2CCCC2)n1 | n | n | n | n | n | n
CN1CCN(c2ccc(Cl)cc2NC(=O)C2COc3ccccc3O2)CC1 (centres undefined) | n | 71 | n | n | n | n
CCN(c1ccccc1)S(=O)(=O)c1ccc(C(=O)N2CCN(c3ccccc3)CC2)cc1 | n | 85 | n | n | n | n
CN(C(=O)c1cccc(NC(=O)c2ccccc2)c1)C1CCCCC1 | n | 48 | n | n | n | n
O=C(O)CCCCCN1C(=O)CCC1=O | n | 45 | n | x | n | n
CN(CC1CCCO1)S(=O)(=O)c1ccc(C(=O)N2CCN(c3ccccc3)CC2)cc1 (centres undefined) | n | + | n | n | n | n
CCOc1ccc2cc(S(=O)(=O)N3CCN(C)CC3)ccc2c1 | n | n | n | n | n | n
COc1cc(N2CCCC2)c(OC)cc1/C=C1/NC(=S)NC1=O | n | n | 79 | n | n | n
CCOCC(=O)NC1CCc2cc(OC(=O)COCC)c(OC)c(OC)c2-c2ccc(SC)c(=O)cc21 (centres undefined) | n | 34.1 | n | n | n | n
Cc1ccc2c(c1)N(CC(=O)NCCCN1CCN(C)CC1)C(=O)CO2 | n | 64.3 | n | n | n | n
CCN(C(=O)CSc1nncn1-c1ccccc1)C1CCS(=O)(=O)C1 (centres undefined) | n | n | n | n | n | n
COc1cccc(CN2CC(C(=O)NCCCc3ccc(C)cc3)CCC2=O)c1 (centres undefined) | n | 100.0 | n | n | n | n
CC(=O)c1ccc(-c2nnc(CCC(=O)N3CCCC(C(=O)CC(C)C)C3)o2)s1 (centres undefined) | n | n | n | n | n | n
Cc1cc(/C=C2\SC(=S)NC2=O)cc(C)c1O | n | n | n | n | n | n
O=C(CCCN1C(=O)/C(=C/c2ccco2)SC1=S)Nc1cccc(C(=O)O)c1 | n | n | n | n | n | n
Cc1noc(C)c1C(=O)OCC(=O)NCCc1ccccc1 | n | 84 | n | n | n | n
O=c1c(/C=C(\O)c2ccc(F)cc2)nc2ccccc2n1-c1ccccc1 | n | n | 51.4 | n | n | n
N=C1/C(=C\c2coc3ccccc3c2=O)C(=O)N=C2SC=CN12 | n | n | 80.7 | n | n | n
COCN(C#N)c1nc(N(C)C)nc(N(C)C)n1 | n | 97 | n | n | n | n
COc1ccccc1/C=N/NC(=O)c1ccc2c(c1)OCO2 | n | 69.9 | n | x | n | n
CCCNc1nc2c(c(=O)[nH]c(=O)n2C)n1Cc1cccc(Br)c1 | n | 36 | n | x | n | n
SMILES | Keap1-Nrf2 PPI | CAL PDZ FP-1 | cardiac RTF act | CAL PDZ FP-2 | C-LANA FP | Cardiac RTF inh
CN(Cc1ccccc1)C(=O)COC(=O)CNS(=O)(=O)c1ccc2ccccc2c1 | n | n | n | n | n | n
COCCCNC1CS(=O)(=O)CC1O (centres undefined) | n | 73 | n | n | n | n
CCN(CC)C(=O)Cn1c(C)c(/C=C/c2cc[n+](C)cc2)c2ccccc21 | n | x | 87 | n | x | n
O=C(CCN1N=C(c2ccccc2)CCC1=O)NCCCN1CCOCC1 | n | 64 | n | n | n | n
O=S(=O)(c1ccccc1F)N1CCN(Cc2cc3c(cc2Br)OCCO3)CC1 | n | n | n | n | n | n
Cc1cc(C)c2c(=O)[nH]c(SCC(=O)Nc3ccccc3)nc2n1 | n | x | n | n | n | n
CC(=NNC(=O)c1ccncc1)c1ccc2ccccc2c1O | n | n | 48.3 | n | n | n
c1ccc2c(c1)SCc1nnc(-c3ccncc3)n1-2 | n | 95.9 | n | n | n | n
CCOC(=O)N1CCC(=NNC(=O)c2cc3ccccc3cc2O)CC1 | n | x | n | n | n | n
Cn1c(=O)c(/C=C/c2ccc(F)cc2)nc2ccccc21 | n | n | n | n | n | n
O=C1CSC(=S)N1/N=C/c1cc(Br)c(O)c(Br)c1 | n | 59 | 56 | n | n | n
O=C(C1CC1)N1CCc2cc(Br)c(S(=O)(=O)N3CCCCCC3)cc21 | n | n | n | n | n | n
COc1ccccc1NS(=O)(=O)c1ccc(NC(=O)N2CCCCC2)cc1 | n | n | n | n | n | n
O=C(CSc1nc2c(sc3ccccc32)c(=O)n1Cc1ccccc1)NCC1CCCO1 (centres undefined) | n | n | n | 89 | n | n
COc1ccc(/C=N/NC(=O)c2ccc(CN3C(=O)c4cccc5cccc3c45)cc2)cc1O | n | 77 | n | n | n | n
CCOc1ncccc1C(=O)Nc1ccc(S(=O)(=O)Nc2cc(C)nc(C)n2)cc1 | n | n | n | n | n | n
CCC(C)NC(=O)c1ccccc1-c1ccccc1C(=O)NC(C)CC (centres undefined) | n | 72 | n | n | n | n
O=C(NCc1cccnc1)c1ccc(NC(=O)c2ccco2)cc1 | n | 135.1 | n | n | n | n
CC(C)Cn1c(N)c(C(=O)COC(=O)c2cc(F)cc(F)c2)c(=O)n(C)c1=O | n | 35.6 | n | n | n | n
Cn1c(N)c(C(=O)COC(=O)CC2CC3CCC2C3)c(=O)n(C)c1=O (centres undefined) | n | 88 | n | n | n | n
O=C(O)c1ccc(Cn2cnc3c(=O)[nH]cnc32)cc1 | n | n | n | n | n | n
